The list is not random: actives were taken first. Their share in the collection is about 2.3%.
CHT PAM: human CHT allosteric activation; Q9GZV3; CHT-expressing cells, membrane potential dye, choline EC20; active compounds read high; LV-AA mutant CHT in HEK293 cells; B-score at 10 µM; hit rate 0.49% among 310,000; AID 488977;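 active = initial fluorescence not abnormally high and integrated response B-score, plate-corrected, over 3 SD above library mean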
GalR3 antag: antagonists of human GalR3; hit rate 0.44% among 360,000; inhibition, % at 3 µM; O60755; HEK293 GalR3-CNG cAMP membrane potential fluorescence; galR3 body fused to GalR1 C-terminus; AID 651719;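 active = inhibition above the screen-wide average plus 3 SD, cut at about 13% in these data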;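 note: forskolin and galanin both at EC90 stimulate the cells; cAMP rise reported by CNG channel membrane potential dye signal; 0% = forskolin plus galanin with DMSO and 100% = forskolin alone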
COUP-TFII inh: blocks human COUP-TFII nuclear receptor; P24468; HEK293T NGFI-A luciferase reporter, luminescence; inhibition, % at 8.6 µM; hit rate 0.7% among 370,000; AID 686940;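 active = inhibition above a per-plate cutoff, mean inhibition of test wells between control levels plus 3 SD, cut at about 38% in these data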;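 note: cells cotransfected with COUP-TFII expression vector driving the NGFI-A reporter; 0% = median of COUP-TF2 test wells and 100% = reporter-only cells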
NR2E3 ag-1: activates human NR2E3 receptor. CHO-S Gal4-NCOR/VP16-NR2E3 two-hybrid, luciferase. Q9Y5X4. hit rate 0.35% among 360,000. inhibition of corepressor binding, % at 3.98 µM;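 active = inhibition above the mean of all tested compounds plus 3 SD, cut at about 70% in these data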;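 note: 0% = DMSO with NR2E3 transfected cells and 100% = cells lacking NR2E3 construct; higher means lower luciferase signal from less NR2E3 corepressor binding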
Target sequence (Q9Y5X4 whole entry, looked up, the tested form may be a part): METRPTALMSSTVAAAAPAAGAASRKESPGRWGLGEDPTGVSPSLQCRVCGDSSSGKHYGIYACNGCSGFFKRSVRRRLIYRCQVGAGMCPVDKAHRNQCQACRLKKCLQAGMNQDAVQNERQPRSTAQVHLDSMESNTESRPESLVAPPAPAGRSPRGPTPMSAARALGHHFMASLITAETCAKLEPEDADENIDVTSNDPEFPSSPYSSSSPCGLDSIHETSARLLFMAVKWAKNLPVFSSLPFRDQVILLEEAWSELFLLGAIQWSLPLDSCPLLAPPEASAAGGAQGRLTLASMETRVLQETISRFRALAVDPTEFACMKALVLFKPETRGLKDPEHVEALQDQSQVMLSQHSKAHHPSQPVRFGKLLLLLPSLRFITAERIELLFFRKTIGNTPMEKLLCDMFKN
NR2E3 ag-2: NR2E3 (human) agonism. GST-NR2E3/biotin-RetCOR TR-FRET, 1536-well. Q9Y5X4. AID 2300. inhibition of corepressor binding, % at 4.78 µM. hit rate 0.12% among 320,000;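 active = percent inhibition above the cutoff of mean plus 3 SD of all tested compounds, set per screening campaign, cut at about 20% in these data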;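 note: 0% = DMSO wells and 100% = biotin wells as full block of FRET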
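Material – GST-tagged NR2E3 plus biotinylated RetCOR corepressor · Quantity – NR2E3 fusion 1.35 nM · Times – 5 h incubation at 4 °C · Medium – pH 7.5 Tris-based buffer · Technique – TR-FRET, Eu(K)-anti-GST donor, streptavidin-D2 acceptor, ex 340, em 617/671 nm · Benchmarks – high control biotin, low control 0.6% DMSO · Format – 1536-well plates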
CHT inh: inhibits the human high affinity choline transporter; hit rate 0.86% among 310,000; B-score at 10 µM; Q9GZV3; CHT-expressing cells, membrane potential dye, choline response; active compounds read low;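 active = B-score over 3 SD under the library average, and starting fluorescence ratio not unusually high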;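 note: choline stimulus applied at its EC90 after an EC20 pre-addition; B-score computed on integrated fluorescence ratio after choline addition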
* = called active by the depositor.

For COc1cccc(-c2nc3nc(C)cc(C)n3c2Nc2ccc3c(c2)OCCO3)c1 the results were GalR3 antag -5.4, COUP-TFII inh -10.2 and NR2E3 ag-1 -17.5.
Cc1ccc(S(=O)(=O)Oc2ccc(/C=C3\C(=N)N4N=C(S(C)(=O)=O)SC4=NC3=O)cc2)cc1 was read as CHT PAM inactive, GalR3 antag -0.6, COUP-TFII inh -28.2, NR2E3 ag-1 -6.1, NR2E3 ag-2 0.6 and CHT inh -6.39*.
Cc1c(Cl)cccc1NC(=S)NNc1ncc(C(F)(F)F)cc1Cl was read as CHT PAM inactive, GalR3 antag -7.0, COUP-TFII inh 30.5, NR2E3 ag-1 -1.7, NR2E3 ag-2 -0.2 and CHT inh -5.27*.
Screening COC(=O)[C@]12C[C@H](CC(=O)N3CCCCC3)C(=O)N(Cc3ccc4c(c3)OCO4)C1=C[C@H](C(C)C)O[C@@H]2C1CC1 returned COUP-TFII inh 9.3.
`CC(CCC(C)C(C)(C)C)[C@@H]1CC[C@H]2C3C[C@H](OS(O)(=S)=S)[C@H]4C[C@H](OS(O)(=S)=S)[C@@H](OS(O)(=S)=S)C[C@]4(C)[C@H]3CC[C@]12C` (stereo not given in full) (tested in a mixture with another compound) gave NR2E3 ag-1 74.9*.
For Cc1cc(C)n(-c2nc(NC(C)C)nc(NC(C)C)n2)n1 the results were CHT PAM inactive, GalR3 antag -5.4, COUP-TFII inh 35.7, NR2E3 ag-1 80.6*, NR2E3 ag-2 2.2 and CHT inh inactive.
Screening COc1cc(/C=C2\C(=N)N3N=C(S(=O)(=O)CC(C)C)SC3=NC2=O)ccc1OC(=O)c1ccco1 returned CHT PAM inactive, NR2E3 ag-2 -2.4 and CHT inh -5.43*.
CC1(C(=O)NCc2ccc(F)c(F)c2)Cc2c(-c3cccc(C(F)(F)F)c3)ccnc2O1 (stereo not given) was read as GalR3 antag -6.9, COUP-TFII inh 7.6 and NR2E3 ag-1 -8.0.
For CCc1ccc(S(=O)(=O)/N=C2\C=C(Nc3ccc(C(=O)O)cc3)C(=O)c3ccccc32)cc1 the results were CHT PAM inactive, GalR3 antag -12.3, COUP-TFII inh 11.8, NR2E3 ag-1 19.1, NR2E3 ag-2 1.4 and CHT inh -7.23*.
For O=C1C(Nc2ccccc2)=C/C(=N/S(=O)(=O)c2cccs2)c2ccccc21 the results were CHT PAM inactive, NR2E3 ag-1 102.1*, NR2E3 ag-2 6.0 and CHT inh inactive.
For CCOCCCN(C)C1CCN(C(=O)c2oc3ccccc3c2NC(=O)COc2ccc(F)cc2)CC1 the results were CHT PAM inactive, GalR3 antag -2.5, COUP-TFII inh 5.6, NR2E3 ag-1 -8.8, NR2E3 ag-2 -1.6 and CHT inh -7.2*.
Cc1cc(C)n(-c2nc(NC(C)(C)C)nc(NC(C)(C)C)n2)n1 was read as CHT PAM inactive, GalR3 antag -4.9, COUP-TFII inh 8.5, NR2E3 ag-1 105.4*, NR2E3 ag-2 -0.8 and CHT inh inactive.
CCS(=O)(=O)C1=NN2C(=N)/C(=C\c3ccc(OS(=O)(=O)c4ccccc4)c(OC)c3)C(=O)N=C2S1 was read as CHT PAM inactive, NR2E3 ag-2 0.5 and CHT inh -5.35*.
`CC(=O)c1ccc(OCc2cc(C(=O)N3CC[C@@H]4CCCC[C@H]4C3)no2)cc1` gave CHT PAM inactive, GalR3 antag -3.6, COUP-TFII inh -6.7, NR2E3 ag-1 -79.7, NR2E3 ag-2 0.8 and CHT inh inactive.
Screening C=CCN1C(=O)[C@@H](CC(=O)NCC23CC4CC(CC(C4)C2)C3)[C@]2(C(=O)OCC)CCCCC/C=C/12 returned COUP-TFII inh -6.8.
For Cc1csc(NC(=O)c2ccccc2O)n1 the results were CHT PAM inactive, GalR3 antag 2.0, COUP-TFII inh -25.1, NR2E3 ag-1 -60.1, NR2E3 ag-2 -1.2 and CHT inh inactive.
Screening C[C@@H]1ON(C)[C@H]2C[C@H]3c4[nH]c5c(-c6ccccc6F)cccc5c4CCN3C[C@@H]12 returned COUP-TFII inh 21.4.

Assay outcomes (PubChem)
